Source: ChEMBL document CHEMBL1649385, “Synthesis and in vitro anti-tumor activity of new oxadiazole thioglycosides” (Eur J Med Chem, 2011)
Converted amounts (≈) assume the structure as drawn.

How the values were obtained:
MCF7 = assay: Cytotoxicity against human MCF7 cells after 48 hrs by SRB assay; assay type: functional, cell-based; conditions: MCF7, 48 h
Procedure, shortened: (§1)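 SRB assay: cells seeded at 10⁴ cells/well and left 24 h to attach, then exposed to four concentrations of compound for 48 h at 37 °C, 5% CO₂. Cells fixed, washed and stained with sulforhodamine B; excess dye removed with acetic acid, bound dye taken up in Tris-EDTA and read on an ELISA reader. IC50 from surviving fraction versus concentration curves, relative to saline control.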

HepG2 = assay: Cytotoxicity against human HepG2 cells after 48 hrs by SRB assay; assay type: functional, cell-based; conditions: HepG2, 48 h; procedure, shortened: as §1
[1] = Acute toxicity in po dosed albino Wistar rat assessed as mortality after 24 hrs; assay type: organism-based; conditions: in vivo
Procedure, shortened: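 Male Wistar albino rats (110–115 g) were acclimated for 7 days with pellet diet and water ad libitum. Compound in DMSO was given as a single oral gavage of 500 mg/kg body weight at a fixed 0.5 mL/rat, with eight rats per group. Controls received 0.5 mL DMSO. Mortality was recorded after 24 h.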

[2] = Acute toxicity in albino Wistar rat assessed as mortality at 50 mg/kg, po after 24 hrs; assay type: organism-based; parameters: dose 50 mg/kg, route oral; conditions: in vivo, read-out: Activity

| SMILES | IC50 (MCF7) [µg/mL] | IC50 (HepG2) [µg/mL] | LD50 at 24 h [1] [mg/kg] | mortality at 24 h [2] [%] |
| --- | --- | --- | --- | --- |
| CC(C)Cc1nn(-c2ccccc2)cc1-c1nnc(S)o1 | 17.9 (≈ 59.6 µM) | 43.6 (≈ 145 µM) | > 500 | – |
| O=c1[nH]cc(F)c(=O)[nH]1 [FLUOROURACIL] | – | 25 (≈ 192 µM) | – | – |
| CSCSc1nnc(-c2cn(-c3ccccc3)nc2CC(C)C)o1 | 2.67 (≈ 7.41 µM) | 4.62 (≈ 12.8 µM) | > 500 | 25 |
| CC/C(=C(\c1ccccc1)c1ccc(OCCN(C)C)cc1)c1ccccc1 [TAMOXIFEN] | 8.31 (≈ 22.4 µM) | – | – | – |
| CC(=O)OC[C@H]1O[C@@H](Sc2nnc(-c3cn(-c4ccccc4)nc3CC(C)C)o2)[C@H](OC(C)=O)[C@@H](OC(C)=O)[C@@H]1OC(C)=O | 7.1 (≈ 11.3 µM) | 13.9 (≈ 22 µM) | > 500 | 25 |
| CC(=O)OC[C@@H]1O[C@H](Sc2nnc(C)c(=O)n2/N=C\c2cn(-c3ccccc3)nc2CC(C)C)[C@@H](OC(C)=O)[C@H](OC(C)=O)[C@H]1OC(C)=O | 20.2 (≈ 29 µM) | 9.1 (≈ 13 µM) | – | – |
